Here are results for 17 compounds from ChEMBL document CHEMBL4350993, “Dipropargyl substituted diphenylpyrimidines as dual inhibitors of monoamine oxidase and acetylcholinesterase” (Eur J Med Chem, 2019).

The target of experiment [1] is T1, Amine oxidase [flavin-containing] B (Homo sapiens, UniProt P27338).
T1 sequence (P27338 whole entry): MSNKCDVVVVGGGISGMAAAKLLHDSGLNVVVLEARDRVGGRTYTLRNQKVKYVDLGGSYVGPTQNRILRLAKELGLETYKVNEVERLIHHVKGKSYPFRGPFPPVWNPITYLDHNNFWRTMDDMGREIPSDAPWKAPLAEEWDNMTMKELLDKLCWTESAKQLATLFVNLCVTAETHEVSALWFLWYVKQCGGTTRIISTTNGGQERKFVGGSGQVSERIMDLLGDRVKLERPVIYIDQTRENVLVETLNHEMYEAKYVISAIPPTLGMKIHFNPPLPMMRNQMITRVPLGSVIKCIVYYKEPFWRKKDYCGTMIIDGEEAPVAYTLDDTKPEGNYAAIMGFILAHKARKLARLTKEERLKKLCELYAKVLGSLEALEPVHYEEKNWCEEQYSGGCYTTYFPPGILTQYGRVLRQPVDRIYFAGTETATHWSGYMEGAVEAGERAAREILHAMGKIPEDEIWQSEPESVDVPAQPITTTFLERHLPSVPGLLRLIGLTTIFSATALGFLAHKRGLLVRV
The experiment in a line: Inhibition of human recombinant microsomal MAO-B expressed in baculovirus infected BTI-TN-5B1-4 cells assessed as reduction in production of H202 using p-tyramine as substrate incubated for 30 mins followed by substrate addition by horse radish peroxidase/Amplex red reagent based fluorescence assay. Type of experiment: cell-based.

A further experiment deals with Acetylcholinesterase (Electrophorus electricus, UniProt O42275). Briefly: Inhibition of electric eel AChE assessed as reduction in production of H202 using acetylcholine as substrate incubated for 15 mins followed by substrate addition by horse radish peroxidase/Amplex red reagent based fluorescence assay.
Experiment [2] concerns the target T2, Amine oxidase [flavin-containing] A (Homo sapiens, UniProt P21397).
T2 sequence (P21397 whole entry): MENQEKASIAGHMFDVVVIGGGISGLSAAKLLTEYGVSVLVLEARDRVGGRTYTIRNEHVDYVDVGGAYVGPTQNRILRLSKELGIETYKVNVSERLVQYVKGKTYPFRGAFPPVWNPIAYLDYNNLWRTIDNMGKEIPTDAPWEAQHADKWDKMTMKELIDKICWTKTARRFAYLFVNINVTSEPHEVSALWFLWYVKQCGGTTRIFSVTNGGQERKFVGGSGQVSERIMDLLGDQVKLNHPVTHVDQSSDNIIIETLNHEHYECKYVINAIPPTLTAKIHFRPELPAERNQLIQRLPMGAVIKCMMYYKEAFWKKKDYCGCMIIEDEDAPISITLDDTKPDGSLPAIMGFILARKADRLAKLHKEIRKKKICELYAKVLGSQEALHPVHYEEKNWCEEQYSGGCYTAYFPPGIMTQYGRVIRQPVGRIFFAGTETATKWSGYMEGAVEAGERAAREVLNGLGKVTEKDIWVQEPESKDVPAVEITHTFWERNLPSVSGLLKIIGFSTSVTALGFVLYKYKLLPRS
The experiment in a line: Inhibition of human recombinant microsomal MAO-A expressed in baculovirus infected BTI-TN-5B1-4 cells assessed as reduction in production of H202 using p-tyramine as substrate incubated for 30 mins followed by substrate addition by horse radish peroxidase/Amplex red reagent based fluorescence assay. In kind it is cell-based.

The species named for another experiment is Homo sapiens. The experiment in a line: Selectivity index, ratio of IC50 for human recombinant microsomal MAO- A expressed in baculovirus infected BTI-TN-5B1- 4 cells using p-tyramine as substrate to IC50 for human recombinant microsomal MAO- B expressed in baculovirus infected BTI-TN-5B1- 4 cells using p-tyramine as substrate by horse radish peroxidase/Amplex red reagent based fluorescence assay. The method, boiled down: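 Recombinant hMAO-A (1.1 µg) or hMAO-B (7.5 µg) preincubated with inhibitor over a concentration range for 30 min at 37 °C in 0.05 M sodium phosphate, pH 7.4. Reaction started with 1 mM p-tyramine, 200 µM Amplex Red and 1 U/mL HRP (final concentrations). H₂O₂ was read by fluorescence (ex 545/em 590 nm) after 30 min dark incubation. Background without enzyme was subtracted; vehicle served as control.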

Experiment [3] addresses T2, Amine oxidase [flavin-containing] A. The experiment in a line: Inhibition of human recombinant microsomal MAO- A expressed in baculovirus infected BTI-TN-5B1- 4 cells assessed as reduction in production of H202 at 50 uM using p-tyramine as substrate incubated for 30 mins followed by substrate addition by horse radish peroxidase/Amplex red reagent based fluorescence assay. To be noted: 0.5 h. The method, boiled down: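 Recombinant hMAO-A (1.1 µg protein) preincubated 30 min at 37 °C with test compound in 0.05 M sodium phosphate, pH 7.4. Reaction started with (final) 200 µM Amplex Red, 1 U/mL HRP and 1 mM p-tyramine. After 30 min in the dark, H2O2 read by fluorescence (ex 545/em 590 nm) at 37 °C. Background without enzyme subtracted; vehicle control.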

Chain of Acetylcholinesterase (O42275 whole entry): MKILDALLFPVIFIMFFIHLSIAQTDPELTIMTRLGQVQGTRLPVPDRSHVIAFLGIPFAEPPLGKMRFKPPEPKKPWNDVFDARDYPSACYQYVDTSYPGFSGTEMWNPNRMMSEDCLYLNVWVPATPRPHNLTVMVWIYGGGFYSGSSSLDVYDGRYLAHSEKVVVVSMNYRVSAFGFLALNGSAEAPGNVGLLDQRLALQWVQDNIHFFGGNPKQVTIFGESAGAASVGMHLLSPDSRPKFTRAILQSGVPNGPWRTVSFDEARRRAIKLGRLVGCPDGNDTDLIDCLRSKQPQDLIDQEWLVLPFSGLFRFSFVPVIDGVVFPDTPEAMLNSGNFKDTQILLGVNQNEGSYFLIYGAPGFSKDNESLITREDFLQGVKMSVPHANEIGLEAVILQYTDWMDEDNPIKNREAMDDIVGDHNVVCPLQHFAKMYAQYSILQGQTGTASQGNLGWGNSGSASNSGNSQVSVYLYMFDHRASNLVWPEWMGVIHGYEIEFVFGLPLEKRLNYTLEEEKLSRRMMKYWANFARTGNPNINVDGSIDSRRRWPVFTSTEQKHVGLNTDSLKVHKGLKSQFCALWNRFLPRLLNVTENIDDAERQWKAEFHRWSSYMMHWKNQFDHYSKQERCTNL

In the case of `C#CCOc1ccc(-c2cc(-c3ccccc3OCC#C)nc(-c3ccccc3)n2)cc1`, the values for the concentration for half-maximal inhibition (IC50) (in experiment [1]; on Acetylcholinesterase; in experiment [2] (read-out: IC50)) were 14.4 µM, 7.25 µM and 22 µM, respectively. Also, the Ratio IC50 in the experiment filed under Homo sapiens came to 1.5.

Take `C#CCOc1ccccc1-c1cc(-c2ccccc2OCC#C)nc(-c2ccccc2)n1`: the half-maximal inhibitory concentration (IC50) in experiment [1] is 13.8 µM; on Acetylcholinesterase, 8.12 µM; in experiment [2] (bti-tn-5b1-4) it was “Not Active”. The inhibition at 50 µM in experiment [3] was less than 50%. The Ratio IC50 in the experiment filed under Homo sapiens is greater than 4.

Take `C#CCOc1ccc(-c2cc(-c3ccc(OCC#C)c(OCC)c3)nc(-c3ccccc3)n2)cc1`: the values for the concentration for half-maximal inhibition (IC50) (in experiment [1]; on Acetylcholinesterase; in experiment [2] (bti-tn-5b1-4)) were 29 µM, 6.94 µM and “Not Active”, respectively. The inhibition at 50 µM in experiment [3] was less than 50%. The Ratio IC50 in the experiment filed under Homo sapiens was greater than 2.

On to `C#CCOc1ccc(-c2cc(-c3ccc(OCC#C)cc3)nc(C)n2)cc1`, for which the 50% inhibitory concentration (IC50) in experiment [1] amounted to 7.83 µM; at Acetylcholinesterase it was 1.76 µM; in experiment [2] (read-out: IC50), 34.1 µM. Further, the Ratio IC50 in the experiment listed under Homo sapiens came to 4.4.

Regarding `C#CCOc1ccc(-c2cc(-c3ccccc3OCC#C)nc(C)n2)cc1`, the figures for the IC50 (in experiment [1]; at Acetylcholinesterase; in experiment [2] (read-out: IC50)) were 18.1 µM, 2.56 µM and 23.2 µM, respectively. The Ratio IC50 in the experiment filed under Homo sapiens turned out to be 1.3.

As for `C#CCOc1ccc(-c2cc(-c3cccc(OCC#C)c3)nc(C)n2)cc1`, the concentration for half-maximal inhibition (IC50) in experiment [1] worked out at 8.09 µM; at Acetylcholinesterase, 5.88 µM; in experiment [2] (read-out: IC50), 21.1 µM. Further, the Ratio IC50 in the experiment filed under Homo sapiens was determined as 2.6.

As for `C#CCOc1ccc(-c2cc(-c3ccccc3OCC#C)nc(N)n2)cc1`, the concentration for half-maximal inhibition (IC50) in experiment [1] is 22.1 µM; on Acetylcholinesterase it was 1.81 µM; in experiment [2] (read-out: IC50), 28.6 µM. For the same compound, in the experiment filed under Homo sapiens, the Ratio IC50 was determined as 1.3.

Regarding `C#CCOc1ccc(-c2cc(-c3ccc(OCC#C)c(OCC)c3)nc(C)n2)cc1`, the results for the IC50 (in experiment [1]; at Acetylcholinesterase; in experiment [2] (bti-tn-5b1-4)) were 11 µM, 6.38 µM and “Not Active”, respectively. Besides, the inhibition at 50 µM in experiment [3] was less than 50%. The Ratio IC50 in the experiment filed under Homo sapiens was greater than 5.

`C#CCOc1ccc(-c2cc(-c3ccc(OCC#C)cc3)nc(-c3ccccc3)n2)cc1`: the IC50 in experiment [1] was found to be 12.3 µM; on Acetylcholinesterase it was 7.53 µM; in experiment [2] (read-out: IC50), 25.6 µM. Also, the Ratio IC50 in the experiment filed under Homo sapiens was determined as 2.1.

`C#CCOc1ccc(-c2cc(-c3ccc(OCC#C)c(OCC)c3)nc(N)n2)cc1`: the IC50 in experiment [1] is 14 µM; on Acetylcholinesterase, 7.05 µM; in experiment [2] (bti-tn-5b1-4), “Not Active”. Also, in experiment [3], the inhibition at 50 µM was less than 50%. The Ratio IC50 in the experiment filed under Homo sapiens is greater than 4.

In the case of `C#CCOc1ccc(-c2cc(-c3ccc(OCC#C)c(OC)c3)nc(-c3ccccc3)n2)cc1`, the concentration for half-maximal inhibition (IC50) in experiment [1] turned out to be 15.7 µM; on Acetylcholinesterase, 6.99 µM; in experiment [2] (read-out: IC50), 24.9 µM. Moreover, the Ratio IC50 in the experiment filed under Homo sapiens is 1.6.

Consider `C#CCOc1cccc(-c2cc(-c3cccc(OCC#C)c3)nc(N)n2)c1`, for which the IC50 is 22.1 µM in experiment [1], 6.99 µM on Acetylcholinesterase and “Not Active” in experiment [2] (bti-tn-5b1-4). In addition, in experiment [3], the inhibition at 50 µM was less than 50%. Also, the Ratio IC50 in the experiment filed under Homo sapiens is greater than 3.

In the case of `C#CCOc1ccccc1-c1cc(-c2ccccc2OCC#C)nc(N)n1`, the figures for the IC50 (in experiment [1]; on Acetylcholinesterase; in experiment [2] (bti-tn-5b1-4)) were 11.1 µM, 5.19 µM and “Not Active”, respectively. Moreover, the inhibition at 50 µM in experiment [3] was less than 50%. Besides, in the experiment filed under Homo sapiens, the Ratio IC50 was greater than 5.

For `C#CCOc1ccc(-c2cc(-c3ccc(OCC#C)c(OC)c3)nc(C)n2)cc1`, the half-inhibitory concentration (IC50) was 21.1 µM in experiment [1], 5.92 µM on Acetylcholinesterase and 25 µM in experiment [2] (read-out: IC50). For the same compound, in the experiment filed under Homo sapiens, the Ratio IC50 was found to be 1.2.

As to `C#CCOc1ccc(-c2cc(-c3ccc(OCC#C)c(OC)c3)nc(N)n2)cc1`, the concentration for half-maximal inhibition (IC50) is 20 µM in experiment [1], 4.58 µM on Acetylcholinesterase and “Not Active” in experiment [2] (bti-tn-5b1-4). In experiment [3], the inhibition at 50 µM is less than 50%. The Ratio IC50 in the experiment listed under Homo sapiens is greater than 3.

Turning to `C#CCOc1cccc(-c2cc(-c3cccc(OCC#C)c3)nc(-c3ccccc3)n2)c1`, the half-maximal inhibitory concentration (IC50) in experiment [1] is 23.4 µM; at Acetylcholinesterase, 6.73 µM; in experiment [2] (bti-tn-5b1-4), “Not Active”. Further, the inhibition at 50 µM in experiment [3] is less than 50%. The Ratio IC50 in the experiment listed under Homo sapiens is greater than 3.

`C#CCOc1ccc(-c2cc(-c3cccc(OCC#C)c3)nc(-c3ccccc3)n2)cc1`: the IC50 in experiment [1] is 17.7 µM; at Acetylcholinesterase, 4.39 µM; in experiment [2] (read-out: IC50), 25.8 µM. For the same compound, the Ratio IC50 in the experiment filed under Homo sapiens came out at 1.5.
